# Key:
# Format in all cases: functional
# Escherichia coli [1] = assay: Antibacterial activity against Escherichia coli isolate 210737 after 18 hrs in presence of BPL by CLSI broth microdilution method; conditions: isolate 210737, 18 h
# Summary of the method: (§1)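 CLSI broth microdilution against clinical isolates (ESBL E. coli, KPC-2 MDR K. pneumoniae, IMP-4 MDR P. aeruginosa; five per species). Iron limitation: Mueller-Hinton broth supplemented with 16 mg/liter 2,2'-bipyridyl to complex iron and induce iron uptake systems. Read-out: MIC.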
# Escherichia coli [2] = assay: Antibacterial activity against extended-spectrum beta-lactamase producing Escherichia coli isolate 208687 after 18 hrs by CLSI broth microdilution method; conditions: isolate 208687, 18 h
# Pseudomonas aeruginosa [3] = assay: Antibacterial activity against IMP-4 producing Pseudomonas aeruginosa isolate 207272 after 18 hrs by CLSI broth microdilution method; conditions: isolate 207272, 18 h
# Klebsiella pneumoniae [4] = assay: Antibacterial activity against KPC-2 producing Klebsiella pneumoniae isolate 212232 after 18 hrs in presence of BPL by CLSI broth microdilution method; conditions: isolate 212232, 18 h; summary of the method: as §1
# Klebsiella pneumoniae [5] = assay: Selectivity index, ratio of MIC for against KPC-2 producing Klebsiella pneumoniae isolate 212423 to MIC for against KPC-2 producing Klebsiella pneumoniae isolate 212423 in presence of BPL
# Klebsiella pneumoniae [6] = assay: Antibacterial activity against KPC-2 producing Klebsiella pneumoniae isolate 212232 after 18 hrs by CLSI broth microdilution method; conditions: isolate 212232, 18 h
# Escherichia coli [7] = assay: Antibacterial activity against extended-spectrum beta-lactamase producing Escherichia coli isolate 212648 after 18 hrs by CLSI broth microdilution method; conditions: isolate 212648, 18 h
# Escherichia coli [8] = assay: Antibacterial activity against extended-spectrum beta-lactamase producing Escherichia coli isolate 209285 after 18 hrs by CLSI broth microdilution method; conditions: isolate 209285, 18 h
# Klebsiella pneumoniae [9] = assay: Antibacterial activity against KPC-2 producing Klebsiella pneumoniae isolate 209735 after 18 hrs in presence of BPL by CLSI broth microdilution method; conditions: isolate 209735, 18 h; summary of the method: as §1
# Escherichia coli [10] = assay: Selectivity index, ratio of MIC for against Escherichia coli isolate 210737 to MIC for Escherichia coli isolate 210737 in presence of BPL
# Pseudomonas aeruginosa [11] = assay: Antibacterial activity against IMP-4 producing Pseudomonas aeruginosa isolate 209321 after 18 hrs by CLSI broth microdilution method; conditions: isolate 209321, 18 h
# Escherichia coli [12] = assay: Selectivity index, ratio of MIC for against extended-spectrum beta-lactamase producing Escherichia coli isolate 106342 to MIC for extended-spectrum beta-lactamase producing Escherichia coli isolate 106342 in presence of BPL
# Klebsiella pneumoniae [13] = assay: Antibacterial activity against KPC-2 producing Klebsiella pneumoniae isolate 212423 after 18 hrs by CLSI broth microdilution method; conditions: isolate 212423, 18 h
# Klebsiella pneumoniae [14] = assay: Antibacterial activity against KPC-2 producing Klebsiella pneumoniae isolate 212423 after 18 hrs in presence of BPL by CLSI broth microdilution method; conditions: isolate 212423, 18 h; summary of the method: as §1
# Pseudomonas aeruginosa [15] = assay: Antibacterial activity against IMP-4 producing Pseudomonas aeruginosa isolate 212886 after 18 hrs in presence of BPL by CLSI broth microdilution method; conditions: isolate 212886, 18 h; summary of the method: as §1
# Escherichia coli [16] = assay: Selectivity index, ratio of MIC for against extended-spectrum beta-lactamase producing Escherichia coli isolate 209285 to MIC for extended-spectrum beta-lactamase producing Escherichia coli isolate 209285 in presence of BPL
# Klebsiella pneumoniae [17] = assay: Antibacterial activity against KPC-2 producing Klebsiella pneumoniae isolate 209735 after 18 hrs by CLSI broth microdilution method; conditions: isolate 209735, 18 h
# Pseudomonas aeruginosa [18] = assay: Selectivity index, ratio of MIC for against IMP-4 producing Pseudomonas aeruginosa isolate 209471 to MIC for against IMP-4 producing Pseudomonas aeruginosa isolate 209471 in presence of BPL
# Klebsiella pneumoniae [19] = assay: Selectivity index, ratio of MIC for against KPC-2 producing Klebsiella pneumoniae isolate 212232 to MIC for against KPC-2 producing Klebsiella pneumoniae isolate 212232 in presence of BPL
# Klebsiella pneumoniae [20] = assay: Antibacterial activity against KPC-2 producing Klebsiella pneumoniae isolate 209632 after 18 hrs in presence of BPL by CLSI broth microdilution method; conditions: isolate 209632, 18 h; summary of the method: as §1
# Escherichia coli [21] = assay: Antibacterial activity against extended-spectrum beta-lactamase producing Escherichia coli isolate 212648 after 18 hrs in presence of BPL by CLSI broth microdilution method; conditions: isolate 212648, 18 h; summary of the method: as §1
# Escherichia coli [22] = assay: Antibacterial activity against Escherichia coli isolate 210737 after 18 hrs by CLSI broth microdilution method; conditions: isolate 210737, 18 h
# Escherichia coli [23] = assay: Antibacterial activity against extended-spectrum beta-lactamase producing Escherichia coli isolate 106342 after 18 hrs by CLSI broth microdilution method; conditions: isolate 106342, 18 h
# Klebsiella pneumoniae [24] = assay: Antibacterial activity against KPC-2 producing Klebsiella pneumoniae isolate 209632 after 18 hrs by CLSI broth microdilution method; conditions: isolate 209632, 18 h
# Pseudomonas aeruginosa [25] = assay: Antibacterial activity against IMP-4 producing Pseudomonas aeruginosa isolate 208247 after 18 hrs by CLSI broth microdilution method; conditions: isolate 208247, 18 h
# Escherichia coli [26] = assay: Antibacterial activity against extended-spectrum beta-lactamase producing Escherichia coli isolate 106342 after 18 hrs in presence of BPL by CLSI broth microdilution method; conditions: isolate 106342, 18 h; summary of the method: as §1
# Klebsiella pneumoniae [27] = assay: Antibacterial activity against KPC-2 producing Klebsiella pneumoniae isolate 212229 after 18 hrs by CLSI broth microdilution method; conditions: isolate 212229, 18 h
# Pseudomonas aeruginosa [28] = assay: Selectivity index, ratio of MIC for against IMP-4 producing Pseudomonas aeruginosa isolate 209321 to MIC for against IMP-4 producing Pseudomonas aeruginosa isolate 209321 in presence of BPL
# Pseudomonas aeruginosa [29] = assay: Selectivity index, ratio of MIC for against IMP-4 producing Pseudomonas aeruginosa isolate 208247 to MIC for against IMP-4 producing Pseudomonas aeruginosa isolate 208247 in presence of BPL
# Escherichia coli [30] = assay: Antibacterial activity against extended-spectrum beta-lactamase producing Escherichia coli isolate 208687 after 18 hrs in presence of BPL by CLSI broth microdilution method; conditions: isolate 208687, 18 h; summary of the method: as §1
# Klebsiella pneumoniae [31] = assay: Antibacterial activity against KPC-2 producing Klebsiella pneumoniae isolate 212229 after 18 hrs in presence of BPL by CLSI broth microdilution method; conditions: isolate 212229, 18 h; summary of the method: as §1
# Klebsiella pneumoniae [32] = assay: Selectivity index, ratio of MIC for against KPC-2 producing Klebsiella pneumoniae isolate 209632 to MIC for against KPC-2 producing Klebsiella pneumoniae isolate 209632 in presence of BPL
# Klebsiella pneumoniae [33] = assay: Selectivity index, ratio of MIC for against KPC-2 producing Klebsiella pneumoniae isolate 212229 to MIC for against KPC-2 producing Klebsiella pneumoniae isolate 212229 in presence of BPL
# Pseudomonas aeruginosa [34] = assay: Selectivity index, ratio of MIC for against IMP-4 producing Pseudomonas aeruginosa isolate 207272 to MIC for against IMP-4 producing Pseudomonas aeruginosa isolate 207272 in presence of BPL
# Pseudomonas aeruginosa [35] = assay: Antibacterial activity against IMP-4 producing Pseudomonas aeruginosa isolate 209471 after 18 hrs in presence of BPL by CLSI broth microdilution method; conditions: isolate 209471, 18 h; summary of the method: as §1
# Escherichia coli [36] = assay: Selectivity index, ratio of MIC for against extended-spectrum beta-lactamase producing Escherichia coli isolate 208687 to MIC for extended-spectrum beta-lactamase producing Escherichia coli isolate 208687 in presence of BPL
# Pseudomonas aeruginosa [37] = assay: Antibacterial activity against IMP-4 producing Pseudomonas aeruginosa isolate 212886 after 18 hrs by CLSI broth microdilution method; conditions: isolate 212886, 18 h
# Escherichia coli [38] = assay: Selectivity index, ratio of MIC for against extended-spectrum beta-lactamase producing Escherichia coli isolate 212648 to MIC for extended-spectrum beta-lactamase producing Escherichia coli isolate 212648 in presence of BPL
# Pseudomonas aeruginosa [39] = assay: Antibacterial activity against IMP-4 producing Pseudomonas aeruginosa isolate 209321 after 18 hrs in presence of BPL by CLSI broth microdilution method; conditions: isolate 209321, 18 h; summary of the method: as §1
# Escherichia coli [40] = assay: Antibacterial activity against extended-spectrum beta-lactamase producing Escherichia coli isolate 209285 after 18 hrs in presence of BPL by CLSI broth microdilution method; conditions: isolate 209285, 18 h; summary of the method: as §1
# Pseudomonas aeruginosa [41] = assay: Antibacterial activity against IMP-4 producing Pseudomonas aeruginosa isolate 209471 after 18 hrs by CLSI broth microdilution method; conditions: isolate 209471, 18 h
# Pseudomonas aeruginosa [42] = assay: Selectivity index, ratio of MIC for against IMP-4 producing Pseudomonas aeruginosa isolate 212886 to MIC for against IMP-4 producing Pseudomonas aeruginosa isolate 212886 in presence of BPL
# Pseudomonas aeruginosa [43] = assay: Antibacterial activity against IMP-4 producing Pseudomonas aeruginosa isolate 207272 after 18 hrs in presence of BPL by CLSI broth microdilution method; conditions: isolate 207272, 18 h; summary of the method: as §1
# Klebsiella pneumoniae [44] = assay: Selectivity index, ratio of MIC for against KPC-2 producing Klebsiella pneumoniae isolate 209735 to MIC for against KPC-2 producing Klebsiella pneumoniae isolate 209735 in presence of BPL
# Pseudomonas aeruginosa [45] = assay: Antibacterial activity against IMP-4 producing Pseudomonas aeruginosa isolate 208247 after 18 hrs in presence of BPL by CLSI broth microdilution method; conditions: isolate 208247, 18 h; summary of the method: as §1
compound,measurement,setting,value
CC(C)C(O/N=C(\C(=O)N[C@@H]1C(=O)N(S(=O)(=O)O)[C@@H]1CN1CCNC1=O)c1csc(N)n1)c1cc(=O)c(O)cn1O (stereo not given in full),MIC,Escherichia coli [1],0.25 µg/mL
same,MIC,Escherichia coli [2],1 µg/mL
same,MIC,Pseudomonas aeruginosa [3],32 µg/mL
same,MIC,Klebsiella pneumoniae [4],0.25 µg/mL
same,Selectivity Index,Klebsiella pneumoniae [5],4
same,MIC,Klebsiella pneumoniae [6],1 µg/mL
same,MIC,Escherichia coli [7],2 µg/mL
same,MIC,Escherichia coli [8],1 µg/mL
same,MIC,Klebsiella pneumoniae [9],4 µg/mL
same,Selectivity Index,Escherichia coli [10],2
same,MIC,Pseudomonas aeruginosa [11],32 µg/mL
same,Selectivity Index,Escherichia coli [12],1
same,MIC,Klebsiella pneumoniae [13],0.5 µg/mL
same,MIC,Klebsiella pneumoniae [14],0.125 µg/mL
same,MIC,Pseudomonas aeruginosa [15],32 µg/mL
same,Selectivity Index,Escherichia coli [16],4
same,MIC,Klebsiella pneumoniae [17],16 µg/mL
same,Selectivity Index,Pseudomonas aeruginosa [18],1
same,Selectivity Index,Klebsiella pneumoniae [19],4
same,MIC,Klebsiella pneumoniae [20],4 µg/mL
same,MIC,Escherichia coli [21],2 µg/mL
same,MIC,Escherichia coli [22],0.5 µg/mL
same,MIC,Escherichia coli [23],1 µg/mL
same,MIC,Klebsiella pneumoniae [24],4 µg/mL
same,MIC,Pseudomonas aeruginosa [25],64 µg/mL
same,MIC,Escherichia coli [26],1 µg/mL
same,MIC,Klebsiella pneumoniae [27],0.25 µg/mL
same,Selectivity Index,Pseudomonas aeruginosa [28],1
same,Selectivity Index,Pseudomonas aeruginosa [29],1
same,MIC,Escherichia coli [30],0.5 µg/mL
same,MIC,Klebsiella pneumoniae [31],0.125 µg/mL
same,Selectivity Index,Klebsiella pneumoniae [32],1
same,Selectivity Index,Klebsiella pneumoniae [33],2
same,Selectivity Index,Pseudomonas aeruginosa [34],1
same,MIC,Pseudomonas aeruginosa [35],32 µg/mL
same,Selectivity Index,Escherichia coli [36],2
same,MIC,Pseudomonas aeruginosa [37],32 µg/mL
same,Selectivity Index,Escherichia coli [38],1
same,MIC,Pseudomonas aeruginosa [39],32 µg/mL
same,MIC,Escherichia coli [40],0.25 µg/mL
same,MIC,Pseudomonas aeruginosa [41],32 µg/mL
same,Selectivity Index,Pseudomonas aeruginosa [42],1
same,MIC,Pseudomonas aeruginosa [43],32 µg/mL
same,Selectivity Index,Klebsiella pneumoniae [44],4
same,MIC,Pseudomonas aeruginosa [45],64 µg/mL
CC(C)C(O/N=C(\C(=O)N[C@@H]1C(=O)N(S(=O)(=O)O)[C@@H]1COC(=O)CNC(=O)c1cc(=O)c(O)c[nH]1)c1csc(N)n1)c1cc(=O)c(O)cn1O (stereo not given in full),MIC,Escherichia coli [1],8 µg/mL
same,MIC,Escherichia coli [2],32 µg/mL
same,MIC,Pseudomonas aeruginosa [3],64 µg/mL
same,MIC,Klebsiella pneumoniae [4],16 µg/mL
same,Selectivity Index,Klebsiella pneumoniae [5],4
same,MIC,Klebsiella pneumoniae [6],> 64 µg/mL
same,MIC,Escherichia coli [7],32 µg/mL
same,MIC,Escherichia coli [8],32 µg/mL
same,MIC,Klebsiella pneumoniae [9],> 64 µg/mL
same,Selectivity Index,Escherichia coli [10],2
same,MIC,Pseudomonas aeruginosa [11],64 µg/mL
same,Selectivity Index,Escherichia coli [12],1
same,MIC,Klebsiella pneumoniae [13],> 64 µg/mL
same,MIC,Klebsiella pneumoniae [14],> 64 µg/mL
same,MIC,Pseudomonas aeruginosa [15],> 64 µg/mL
same,Selectivity Index,Escherichia coli [16],2
same,MIC,Klebsiella pneumoniae [17],> 64 µg/mL
same,Selectivity Index,Pseudomonas aeruginosa [18],1 - 2
same,Selectivity Index,Klebsiella pneumoniae [19],>4
same,MIC,Klebsiella pneumoniae [20],> 64 µg/mL
same,MIC,Escherichia coli [21],16 µg/mL
same,MIC,Escherichia coli [22],16 µg/mL
same,MIC,Escherichia coli [23],16 µg/mL
same,MIC,Klebsiella pneumoniae [24],> 64 µg/mL
same,MIC,Pseudomonas aeruginosa [25],64 µg/mL
same,MIC,Escherichia coli [26],16 µg/mL
same,MIC,Klebsiella pneumoniae [27],> 64 µg/mL
same,Selectivity Index,Pseudomonas aeruginosa [28],2
same,Selectivity Index,Pseudomonas aeruginosa [29],1
same,MIC,Escherichia coli [30],4 µg/mL
same,MIC,Klebsiella pneumoniae [31],> 64 µg/mL
same,Selectivity Index,Klebsiella pneumoniae [32],4
same,Selectivity Index,Klebsiella pneumoniae [33],4
same,Selectivity Index,Pseudomonas aeruginosa [34],1
same,MIC,Pseudomonas aeruginosa [35],> 64 µg/mL
same,Selectivity Index,Escherichia coli [36],8
same,MIC,Pseudomonas aeruginosa [37],> 64 µg/mL
same,Selectivity Index,Escherichia coli [38],2
same,MIC,Pseudomonas aeruginosa [39],32 µg/mL
same,MIC,Escherichia coli [40],16 µg/mL
same,MIC,Pseudomonas aeruginosa [41],> 64 µg/mL
same,Selectivity Index,Pseudomonas aeruginosa [42],1 - 2
same,MIC,Pseudomonas aeruginosa [43],64 µg/mL
same,Selectivity Index,Klebsiella pneumoniae [44],4
same,MIC,Pseudomonas aeruginosa [45],64 µg/mL
